{"source": "ChEMBL document CHEMBL1156269", "about": "“Biological and biophysical properties of the histone deacetylase inhibitor suberoylanilide hydroxamic acid are affected by the presence of short alkyl groups on the phenyl ring” (J Med Chem, 2010)", "tested_on": "Caco-2", "assay": "Induction of P21WAF1 gene expression in human Caco-2 cells at 5 uM after 24 hrs by Western blotting", "assay_type": "functional, cell-based", "summary_of_the_method": "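Caco-2 cells were plated at 3×10⁵/well one day before treatment, then exposed for 24 h at 1 or 5 μM. Cells were scraped into PBS and protein was quantified. Equal protein was run on 12% SDS-PAGE and transferred to nitrocellulose. Blots were probed with mouse anti-p21 (1/1000, milk buffer) and an HRP secondary, with chemiluminescent detection; actin served as loading check.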", "note": "Calls of active or inactive are those of the source. No cut-off for these calls is given here."}
{"smiles": "O=C(CCCCCCC(=O)Nc1ccccc1)NO", "values": [{"measurement": "Activity", "value": "inactive"}]}
